Assay results: PMC6333101 (ACS chemical biology, 2018)
Like-named read-outs stand apart in the source and are kept apart here. Values belong to the compound of their own block, whether it stands above or below them.

Assays:
LRRK2 = LRRK2 (Homo sapiens, UniProt Q5S007); assay: LRRK2 kinase activity in vitro assay; format: biochemical
BRD4 (BD1) [1] = biological target: T1, BRD4 (BD1) (Homo sapiens, UniProt O60885); assay: BRD4-1 AlphaScreen binding assay
ERK5 [2] = biological target: ERK5 (Homo sapiens, UniProt Q13164); assay: ERK5 kinase activity in vitro assay; format: biochemical; settings: for IC50: read-out: Enzymatic IC50 (ERK5), in vitro assay, average of 2 replicates ± SD
panel of 32 bromodomains = assay: BROMOscan bromodomain profiling; format: binding; settings: 10 μM
BRD4 (BD1) [3] = biological target: T1, BRD4 (BD1); assay: BRD4-1 AlphaScreen binding assay; remark: listed apart in the source
ERK5 [4] = assay: Cellular assay of ERK5; format: cell-based, Human
[5] = Variable temperature 1H NMR, interconversion of conformers; format: physicochemical
ERK5 [6] = assay: KinomeScan kinome profiling, ERK5; format: binding; settings: 1 μM, panel of 468 human kinases
Summary of the method: (§1)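 KinomeScan ScanMAX binding panel, single test compound concentration of 1 μM. A hit was defined as an Ambit score below 10%.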

DCAMKL2 [7] = assay: DCAMKL2 biochemical enzyme assay; settings: in vitro biochemical enzyme assays
[8] = tested on: 797 NUT-midline carcinoma cells; assay: 797 NMC cell viability assay; format: cell-based; settings: read-out: Viability IC50 (BRD4), Cell Titer Glo, 3 days, average of 3 replicates ± SD
Summary of the method: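 797 NUT-midline carcinoma cells were seeded at 5,000 cells/well and exposed for 3 days to a range of test compound concentrations or DMSO. Relative cell number was read with Cell Titer Glo following the kit instructions. The methods state 6 replicates; the reported IC50 is the mean of 3 replicates ± SD.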

DCAMKL2 [9] = biological target: T2, DCAMKL2 (Homo sapiens, UniProt Q8N568); assay: KinomeScan kinome profiling, DCAMKL2; format: binding; settings: 1 μM, panel of 468 human kinases
T2 sequence (Q8N568 1-766): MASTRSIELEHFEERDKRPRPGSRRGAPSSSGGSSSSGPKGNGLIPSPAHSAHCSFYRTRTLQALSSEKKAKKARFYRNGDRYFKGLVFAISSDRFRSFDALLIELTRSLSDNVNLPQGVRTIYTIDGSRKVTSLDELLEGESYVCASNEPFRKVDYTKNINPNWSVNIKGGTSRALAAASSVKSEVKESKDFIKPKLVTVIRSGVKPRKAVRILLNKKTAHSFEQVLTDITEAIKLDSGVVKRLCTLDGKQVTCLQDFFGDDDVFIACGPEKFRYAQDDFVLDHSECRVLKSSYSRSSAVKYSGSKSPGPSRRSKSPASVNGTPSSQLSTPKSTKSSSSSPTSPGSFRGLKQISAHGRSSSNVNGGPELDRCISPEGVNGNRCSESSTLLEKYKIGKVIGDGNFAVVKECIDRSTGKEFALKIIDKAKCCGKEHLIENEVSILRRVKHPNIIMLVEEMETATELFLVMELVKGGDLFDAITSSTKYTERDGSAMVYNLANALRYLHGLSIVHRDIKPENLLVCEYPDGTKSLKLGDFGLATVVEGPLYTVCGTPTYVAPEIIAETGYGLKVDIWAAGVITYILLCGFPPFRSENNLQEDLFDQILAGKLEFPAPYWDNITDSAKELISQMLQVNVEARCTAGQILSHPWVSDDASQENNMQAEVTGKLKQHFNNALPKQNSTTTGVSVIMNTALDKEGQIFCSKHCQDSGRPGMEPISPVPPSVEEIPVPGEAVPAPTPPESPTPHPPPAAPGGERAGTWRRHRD
Summary of the method: as §1

[10] = read-out: Enzymatic IC50 (LRRK2), Adapta assay format, average of 2 replicates ± SD
[11] = read-out: Biochemical IC50 (BRD4, μM) a, AlphaScreen, Dana-Farber, average of 2 replicates ± SE
[12] = read-out: Biochemical IC50 (BRD4, μM) b, AlphaScreen, University of Oxford, average of 4 replicates ± SD
[13] = Homo sapiens, HeLa, read-out: Cellular EC50 (ERK5, μM)

LRRK2, sequence (Q5S007 whole entry): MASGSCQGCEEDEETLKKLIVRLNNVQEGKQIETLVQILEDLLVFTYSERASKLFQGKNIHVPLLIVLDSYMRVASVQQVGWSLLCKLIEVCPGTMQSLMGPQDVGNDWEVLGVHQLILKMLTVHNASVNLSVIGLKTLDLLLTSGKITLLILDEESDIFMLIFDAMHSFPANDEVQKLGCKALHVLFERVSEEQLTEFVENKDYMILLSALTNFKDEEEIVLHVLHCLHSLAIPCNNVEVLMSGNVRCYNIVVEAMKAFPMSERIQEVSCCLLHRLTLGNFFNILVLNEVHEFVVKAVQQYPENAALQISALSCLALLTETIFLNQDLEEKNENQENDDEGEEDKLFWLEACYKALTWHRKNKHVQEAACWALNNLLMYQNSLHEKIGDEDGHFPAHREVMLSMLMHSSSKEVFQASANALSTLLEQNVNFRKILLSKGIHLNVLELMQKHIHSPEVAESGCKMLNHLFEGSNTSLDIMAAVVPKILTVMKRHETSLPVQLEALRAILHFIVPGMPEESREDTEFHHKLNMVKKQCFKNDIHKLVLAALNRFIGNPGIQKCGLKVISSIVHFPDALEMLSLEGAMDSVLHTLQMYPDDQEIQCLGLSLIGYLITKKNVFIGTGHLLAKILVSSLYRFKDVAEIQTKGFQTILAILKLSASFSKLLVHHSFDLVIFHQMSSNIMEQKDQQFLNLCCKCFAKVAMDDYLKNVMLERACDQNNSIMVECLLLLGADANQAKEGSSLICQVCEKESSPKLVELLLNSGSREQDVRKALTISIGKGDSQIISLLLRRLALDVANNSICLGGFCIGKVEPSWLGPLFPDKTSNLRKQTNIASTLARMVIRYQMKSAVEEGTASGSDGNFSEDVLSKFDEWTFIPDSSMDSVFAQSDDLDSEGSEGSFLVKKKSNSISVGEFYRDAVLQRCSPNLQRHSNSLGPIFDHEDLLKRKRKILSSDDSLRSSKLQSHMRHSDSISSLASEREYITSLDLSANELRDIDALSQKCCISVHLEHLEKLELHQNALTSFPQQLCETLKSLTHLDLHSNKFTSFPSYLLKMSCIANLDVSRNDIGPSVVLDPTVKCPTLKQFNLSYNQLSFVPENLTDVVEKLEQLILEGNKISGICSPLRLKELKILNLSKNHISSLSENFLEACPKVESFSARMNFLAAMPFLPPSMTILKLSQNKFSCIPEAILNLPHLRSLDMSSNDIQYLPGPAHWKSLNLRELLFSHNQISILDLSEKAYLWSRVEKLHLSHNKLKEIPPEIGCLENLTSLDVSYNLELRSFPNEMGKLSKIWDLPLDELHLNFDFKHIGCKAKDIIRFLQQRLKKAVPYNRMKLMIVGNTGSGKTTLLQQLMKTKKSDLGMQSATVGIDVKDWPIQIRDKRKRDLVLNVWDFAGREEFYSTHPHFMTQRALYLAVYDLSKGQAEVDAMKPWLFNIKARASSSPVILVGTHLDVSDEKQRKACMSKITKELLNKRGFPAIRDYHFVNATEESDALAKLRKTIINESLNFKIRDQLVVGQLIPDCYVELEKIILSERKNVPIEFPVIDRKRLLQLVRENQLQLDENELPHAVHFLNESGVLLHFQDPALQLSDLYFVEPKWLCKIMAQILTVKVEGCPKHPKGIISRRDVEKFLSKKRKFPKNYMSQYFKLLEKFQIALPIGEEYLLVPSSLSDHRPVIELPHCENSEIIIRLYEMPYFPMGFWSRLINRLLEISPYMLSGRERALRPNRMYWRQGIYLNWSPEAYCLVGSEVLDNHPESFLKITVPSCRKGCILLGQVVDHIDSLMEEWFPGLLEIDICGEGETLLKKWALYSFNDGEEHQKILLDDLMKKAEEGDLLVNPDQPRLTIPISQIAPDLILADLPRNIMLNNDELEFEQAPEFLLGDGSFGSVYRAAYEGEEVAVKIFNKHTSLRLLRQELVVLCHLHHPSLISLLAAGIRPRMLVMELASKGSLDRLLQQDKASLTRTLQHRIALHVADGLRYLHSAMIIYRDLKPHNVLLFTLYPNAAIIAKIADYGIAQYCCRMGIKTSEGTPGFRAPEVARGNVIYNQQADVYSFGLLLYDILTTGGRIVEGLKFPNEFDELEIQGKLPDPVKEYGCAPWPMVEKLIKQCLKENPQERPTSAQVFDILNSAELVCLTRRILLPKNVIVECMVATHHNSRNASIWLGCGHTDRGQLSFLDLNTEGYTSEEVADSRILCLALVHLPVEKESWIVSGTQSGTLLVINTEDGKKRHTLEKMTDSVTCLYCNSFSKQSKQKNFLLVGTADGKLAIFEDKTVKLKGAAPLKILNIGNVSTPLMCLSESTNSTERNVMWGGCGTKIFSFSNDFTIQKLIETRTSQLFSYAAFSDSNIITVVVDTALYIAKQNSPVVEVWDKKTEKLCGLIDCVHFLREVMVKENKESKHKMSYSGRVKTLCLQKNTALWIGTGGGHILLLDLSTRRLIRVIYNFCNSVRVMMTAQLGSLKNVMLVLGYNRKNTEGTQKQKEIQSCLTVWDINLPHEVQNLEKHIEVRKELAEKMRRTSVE
ERK5 (Homo sapiens, UniProt Q13164), sequence (Q13164 whole entry): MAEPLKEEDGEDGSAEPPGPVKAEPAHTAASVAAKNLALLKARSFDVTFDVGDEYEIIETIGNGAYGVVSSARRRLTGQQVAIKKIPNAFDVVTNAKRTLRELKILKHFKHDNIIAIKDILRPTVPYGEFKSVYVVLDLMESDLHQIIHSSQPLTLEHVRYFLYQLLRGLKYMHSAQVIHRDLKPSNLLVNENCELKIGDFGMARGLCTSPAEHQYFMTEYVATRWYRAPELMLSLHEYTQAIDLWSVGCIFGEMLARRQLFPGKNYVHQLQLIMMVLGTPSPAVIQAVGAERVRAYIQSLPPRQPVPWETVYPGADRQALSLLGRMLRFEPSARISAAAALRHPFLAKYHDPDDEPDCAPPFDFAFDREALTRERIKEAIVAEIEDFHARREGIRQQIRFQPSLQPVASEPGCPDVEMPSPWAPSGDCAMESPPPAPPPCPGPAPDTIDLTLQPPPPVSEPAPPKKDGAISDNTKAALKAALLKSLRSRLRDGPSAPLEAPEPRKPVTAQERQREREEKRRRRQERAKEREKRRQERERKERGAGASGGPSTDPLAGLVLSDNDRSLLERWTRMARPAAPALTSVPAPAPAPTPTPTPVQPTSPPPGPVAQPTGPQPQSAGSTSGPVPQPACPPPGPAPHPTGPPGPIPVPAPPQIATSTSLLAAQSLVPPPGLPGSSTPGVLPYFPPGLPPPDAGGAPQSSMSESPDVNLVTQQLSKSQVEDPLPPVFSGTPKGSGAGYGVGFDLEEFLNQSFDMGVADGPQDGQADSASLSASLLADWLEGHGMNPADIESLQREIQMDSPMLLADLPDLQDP

- IC50 (LRRK2; [10]): > 3300 nM
- decrease of activity against BRD4 compared to the pyrimidine analogs XMD11–50 and JWG-047 (BRD4 (BD1) [1]; pyridine vs pyrimidine core): 4–8 fold
- IC50 (BRD4 (BD1) [1]; read-out: BRD4 IC50, value as stated in text): 1 µM
- IC50 (BRD4 (BD1) [1]; [11]): 1.08 ± 0.05 µM
- IC50 (ERK5 [2]): > 10000 nM
- BROMOscan binding among BET family (panel of 32 bromodomains): strong binding
- BROMOscan binding outside BET family (panel of 32 bromodomains): no binding
- IC50 (BRD4 (BD1) [3]; [12]): 1.1 ± 0.05 µM
SMILES: CC(C)Oc1cc(C(=O)N2CCC(N3CCN(C)CC3)CC2)ccc1Nc1ccc2c(n1)N(C1CCCC1)c1ccccc1C(=O)N2C [JWG-115]

- IC50 (BRD4 (BD1) [1]): 0.217 ± 0.008 µM
- IC50 (BRD4 (BD1) [3]): 0.68 ± 0.03 µM
SMILES: CCOc1cc(C(=O)N2CCC(N3CCN(C)CC3)CC2)ccc1Nc1ncc2c(n1)N(C1CCCC1)c1ccccc1C(=O)N2C [XMD17–109 (ERK5-IN-1), reference compound]

- Calc ΔErac ([5]; calculated energy barrier of interconversion): 15.9 kcal/mol
- Tco (coalescence temperature) ([5]; variable temperature 1H NMR in DMSO-d6): 60 °C
- selectivity for ERK5 relative to LRRK2 (LRRK2; in vitro biochemical enzyme assays): 1.2 folds
- IC50 (LRRK2; [10]): 109 ± 14 nM
- IC50 (BRD4 (BD1) [1]; [11]): 5.42 ± 0.18 µM
- improved ERK5 activity compared to XMD17–109 (ERK5-IN-1) (ERK5 [2]): 2 fold
- IC50 (ERK5 [2]): 88 ± 5 nM
- selectivity for ERK5 relative to DCAMKL2 (DCAMKL2 [7]): 2.5 folds
- EC50 (ERK5 [4]; read-out: Cellular EC50 (ERK5), EGF-stimulated autophosphorylation of ERK5 in Hela cells, average of 2 replicates ± SD): 0.02 ± 0.003 µM
- IC50 (BRD4 (BD1) [3]; [12]): 6.31 ± 1.93 µM
- IC50 [8]: > 10000 nM
- Ambit score (DCAMKL2) (DCAMKL2 [9]): less than 10%
SMILES: CCC(C)N1c2ccccc2C(=O)N(C)c2cnc(Nc3ccc(C(=O)N4CCC(N5CCN(C)CC5)CC4)cc3OC)nc21 (stereo not drawn) [JWG-071]
- Ambit score (ERK5) (ERK5 [6]): less than 10%

- IC50 (LRRK2): 942 ± 569 nM
SMILES: CCOc1cc(C(=O)N2CCC(N3CCN(C)CC3)CC2)ccc1Nc1ncc2c(n1)N(S(C)(=O)=O)c1ccccc1C(=O)N2C [AX15836, reference compound]

- IC50 (LRRK2): 3.4 ± 1.7 nM
SMILES: COc1cc(C(=O)N2CCC(N3CCN(C)CC3)CC2)ccc1Nc1ncc2c(n1)N(C)c1ccccc1C(=O)N2C [XMD11–50 (LRRK2-IN-1)]
